Assay results as given in ChEMBL document CHEMBL3997810, “A Novel Potent Anticancer Compound Optimized from a Natural Oridonin Scaffold Induces Apoptosis and Cell Cycle Arrest through the Mitochondrial Pathway” (J Med Chem, 2017).
pIC50: −log10 of the molar value. Activity calls are given as the source filed them. The calls are words filed in the database; no cut-off is given here.

Key:
MCF7 [1] = assay: Induction of apoptosis in human MCF7 cells assessed as increase in Bax protein expression at 0.5 to 1 uM after 48 hrs by Western blot method; assay type: functional, cell-based
In short: (§1)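 MCF-7 cells were treated at 0, 0.125, 0.25, 0.5 or 1 μM for 48 h, washed in ice-cold PBS and lysed on ice for 20 min. Lysates were spun at 13,000 g, 4 °C. 20 μg protein was run on SDS-PAGE and blotted to PVDF, probed overnight at 4 °C with primary antibodies, then with fluorescent secondary antibodies. Band density was expressed relative to β-actin; three independent experiments.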

K562 = assay: Antiproliferative activity against human K562 cells after 72 hrs by MTT assay; assay type: functional, cell-based; settings: K562, 72 h
In short: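 MGC-803 and MCF-7 cells grown in DMEM (MCF-7 with 1× NEAA); Bel-7402 and K562 grown in RPMI 1640; all media with 10% FBS. Cells seeded at 3500/well, pre-incubated 24 h, then exposed to compounds in fresh medium (DMSO ≤0.25%) for 72 h at 37 °C. MTT read-out at 570 nm. Quadruplicate wells, repeated three times; means ± SD (n = 3).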

[2] = Antiproliferative activity against human KB/CP4 cells after 48 hrs by MTT assay; assay type: functional, cell-based; settings: KB/CP4, 48 h
In short: (§2)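 Colorimetric MTT assay. KB-3-1, NCI-H460 and Bel-7404 cells were seeded at 4000 cells/well; resistant KB/CP4, NCI-H460/MX20 and Bel-7404/CP20 were seeded at 7000 cells/well. Cells were pre-incubated 24 h at 37 °C, 5% CO2, then exposed to a compound concentration series for 48 h with DMSO ≤0.25%. Absorbance read at 570 nm. Quadruplicate wells, three repeats; means ± SD.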

NCI-H460 = assay: Antiproliferative activity against human NCI-H460 cells after 48 hrs by MTT assay; assay type: functional, cell-based; settings: NCI-H460, 48 h; in short: as §2
BEL-7404 tumor cell line = assay: Antiproliferative activity against human Bel7404 cells after 48 hrs by MTT assay; assay type: functional, cell-based; settings: BEL-7404, 48 h; in short: as §2
[3] = Selectivity ratio of IC50 for human L02 cells to IC50 for human Bel7402 cells
MCF7 [4] = assay: Cell cycle arrest in human MCF7 cells assessed as accumulation at G2/M phase at 0.125 uM after 48 hrs by propidium iodide staining based flow cytometry (reference value: 13.05%); assay type: functional
In short: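 MCF-7 cells, 5 × 10^4 per well, seeded overnight, then exposed to 0.125–1 μM compound, or DMSO, for 48 h. Ethanol-fixed (70%, −20 °C, 12 h) and stained with PI/RNase at 37 °C for 30 min. Phase distribution determined by flow cytometry.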

Bel-7402 [5] = assay: Cell cycle arrest in human Bel7402 cells assessed as accumulation at G1 phase at 2 uM after 48 hrs by propidium iodide staining based flow cytometry (reference value: 34.61%); assay type: functional
Bel-7402 [6] = assay: Cell cycle arrest in human Bel7402 cells assessed as accumulation at G2/M phase at 2 uM after 48 hrs by propidium iodide staining based flow cytometry (reference value: 56.61%); assay type: functional
Bel-7402 [7] = assay: Cell cycle arrest in human Bel7402 cells assessed as accumulation at S phase at 4 uM after 48 hrs by propidium iodide staining based flow cytometry (reference value: 8.78%); assay type: functional
MCF7 [8] = assay: Induction of apoptosis in human MCF7 cells assessed as chromatin condensation at 0.125 to 1 uM after 36 hrs by Hoechst 33342 staining based fluorescence microscopic method; assay type: functional, cell-based
MCF7 [9] = assay: Induction of apoptosis in human MCF7 cells assessed as live cells at 0.125 uM after 24 hrs by Annexin-V FITC/propidium iodide staining based flow cytometry (reference value: 97%); assay type: functional
MCF7 [10] = assay: Induction of apoptosis in human MCF7 cells assessed as late apoptotic cells at 0.125 uM after 24 hrs by Annexin-V FITC/propidium iodide staining based flow cytometry (reference value: 0.255%); assay type: functional
MCF7 [11] = assay: Induction of apoptosis in human MCF7 cells assessed as early apoptotic cells at 0.5 uM after 24 hrs by Annexin-V FITC/propidium iodide staining based flow cytometry (reference value: 2.65%); assay type: functional
MCF7 [12] = assay: Induction of apoptosis in human MCF7 cells assessed as late apoptotic cells at 0.5 uM after 24 hrs by Annexin-V FITC/propidium iodide staining based flow cytometry (reference value: 0.255%); assay type: functional
MCF7 [13] = assay: Induction of apoptosis in human MCF7 cells assessed as early apoptotic cells at 1 uM after 24 hrs by Annexin-V FITC/propidium iodide staining based flow cytometry (reference value: 2.65%); assay type: functional
MCF7 [14] = assay: Induction of apoptosis in human MCF7 cells assessed as late apoptotic cells at 1 uM after 24 hrs by Annexin-V FITC/propidium iodide staining based flow cytometry (reference value: 0.255%); assay type: functional
MCF7 [15] = assay: Induction of apoptosis in human MCF7 cells assessed as necrotic cells at 1 uM after 24 hrs by Annexin-V FITC/propidium iodide staining based flow cytometry (reference value: 0.102%); assay type: functional
MCF7 [16] = assay: Induction of apoptosis in human MCF7 cells assessed as decrease in pro-caspase-3 to caspase-3 protein expression ratio after 48 hrs by Western blot method; assay type: functional, cell-based
In short: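 MCF-7 cells exposed to 0–1 μM compound for 48 h, then lysed on ice. Lysate (20 μg protein) run on 8–12% SDS-PAGE and transferred to PVDF. Probed overnight at 4 °C with primary antibodies, then fluorescent secondaries. Band densities normalized to β-actin. Mean ± SD of three independent experiments.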

MCF7 [17] = assay: Induction of apoptosis in human MCF7 cells assessed as increase in caspase-9 protein expression up to 1 uM after 48 hrs by Western blot method; assay type: functional, cell-based; in short: as §1
Mus musculus = assay: Nephrotoxicity in Balb/c nude mouse xenografted with human MCF7 cells assessed as morphological changes in kidney at 20 mg/kg/day, iv for 4 weeks by hematoxylin and eosin staining based microscopic method; assay type: toxicity, organism-based; settings: in vivo, 672 h
In short: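 Male BALB/c nude mice aged six weeks received 1 × 10^6 MCF-7 cells subcutaneously in the right flank. After 7 d they were randomized and dosed 20 mg/kg iv once daily in 10% DMF/2% poloxamer/88% saline; saline control. Heart, liver, spleen, lung and kidney were fixed in 4% paraformaldehyde, paraffin-embedded, sectioned at 5 μm, H&E stained and examined microscopically.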

H22 = assay: Antitumor activity against […] cells xenografted in ICR mouse assessed as tumor growth inhibition at 20 mg/kg/day, iv for 3 weeks; assay type: functional, organism-based
In short: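 Male ICR mice (5 weeks old) inoculated subcutaneously in the right flank with 1 × 10^6 H22 cells. After 7 d, randomized into groups of eight or six. Dosed iv 20 mg/kg daily in 10% DMF/2% poloxamer/88% saline. Cyclophosphamide 20 mg/kg iv as positive control; saline as negative control. Body weight and tumour volume (L × W²/2) every 2 days; inhibition calculated from final tumour weights.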

Q: Which Activity (MCF7 [1]) does the source give for `C=C1C(=O)[C@]23[C@H](OC(=O)/C=C/c4ccccc4)[C@H]1CC[C@H]2[C@]12C=CCC(C)(C)[C@H]1[C@H](O)[C@]3(O)OC2` here?
A: The Activity was “Active”.

Q: What about the pIC50 (K562) of the same molecule?
A: The pIC50 was 6.54.

Q: And the pIC50 [2]?
A: The pIC50 was 5.81.

Q: What about the pIC50 (NCI-H460) of the same molecule?
A: Its pIC50 is 5.58.

Q: What about the pIC50 (BEL-7404 tumor cell line) of the same molecule?
A: Its pIC50 is 5.23.

Q: And the “Ratio IC50” value [3]?
A: The value was 4.07.

Q: What about the Activity (MCF7 [4]) of the same molecule?
A: The Activity was 16.83%.

Q: What about the Activity (Bel-7402 [5]) of the same molecule?
A: Its Activity is 31.15%.

Q: What about the Activity (Bel-7402 [6]) of the same molecule?
A: Its Activity is 58.07%.

Q: What about the Activity (Bel-7402 [7]) of the same molecule?
A: Its Activity is 9.55%.

Q: And the Activity (MCF7 [8])?
A: Its Activity is “Active”.

Q: And the Activity (MCF7 [9])?
A: The Activity was 84.9%.

Q: And the Activity (MCF7 [10])?
A: The Activity was 9.32%.

Q: And the Activity (MCF7 [11])?
A: The Activity was 13.3%.

Q: What about the Activity (MCF7 [12]) of the same molecule?
A: The Activity was 30.2%.

Q: And the Activity (MCF7 [13])?
A: Its Activity is 22.4%.

Q: What about the Activity (MCF7 [14]) of the same molecule?
A: The Activity was 45.2%.

Q: What about the Activity (MCF7 [15]) of the same molecule?
A: The Activity was 1.14%.

Q: What about the Activity (MCF7 [16]) of the same molecule?
A: The Activity was “Dose-dependent effect”.

Q: And the Activity (MCF7 [17])?
A: The Activity was “Active”.

Q: And the Activity (Mus musculus)?
A: The Activity was “Non-Toxic”.

Q: What about the TGI (H22) of the same molecule?
A: The TGI was “Active”.
